Assay [1] relates to MCF7. Put plainly: Induction of apoptosis in human MCF7 cells by acridine orange/ethidium bromide staining-based fluorescence microscopic analysis. It counts as functional, cell-based. In a few lines: (§1)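 Treated cells collected and washed in PBS (pH 7.2). Stained with a 1:1 AO/EtBr mixture (each dye […] in water) and held 2 min. Washed twice in PBS and viewed by fluorescence microscopy at 400× with 480 nm excitation. Green intact-membrane cells distinguished from orange/red membrane-damaged cells.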

The subject of assay [2] is MCF7. Put plainly: Antiproliferative activity against human MCF7 cells after 48 hrs by MTT assay. To be noted: for IC50: MCF7, 48 h. It counts as functional, cell-based. In a few lines:
(§2)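 Cells grown 1×10⁴/well for 48 h to about 75% confluence. Medium then replaced with fresh medium containing serially diluted compounds, followed by a further 48 h. MTT added for 4 h at 37 °C and formazan dissolved in DMSO for 10 min. OD read at 620 nm. IC50 taken from the viability–concentration survival curve. Three independent experiments, each in triplicate.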

For assay [3], the system named is A549. In words: Induction of apoptosis in human A549 cells by acridine orange/ethidium bromide staining-based fluorescence microscopic analysis. It counts as functional, cell-based. A digest of the protocol: as §1
Assay [4] deals with A549. Put plainly: Induction of apoptosis in human A549 cells assessed as membrane blebbing after 24 hrs by brightfield inverted light microscopic analysis. It counts as functional, cell-based.
In assay [5] the test system is MCF7. In words: Induction of apoptosis in human MCF7 cells assessed as membrane blebbing after 24 hrs by brightfield inverted light microscopic analysis. It counts as functional, cell-based.
The subject of assay [6] is MCF7. Put plainly: Induction of apoptosis in human MCF7 cells assessed as formation of floating cells after 24 hrs by brightfield inverted light microscopic analysis. It counts as functional, cell-based.
Assay [7] concerns A549. In words: Induction of apoptosis in human A549 cells assessed as nuclear fragmentation after 24 hrs by DAPI staining-based fluorescence microscopic analysis. It counts as functional, cell-based. A digest of the protocol:
(§3)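 Cells plated on glass coverslips and treated for 24 h, then fixed. Permeabilised with 0.2% Triton X-100 for 10 min at room temperature. DAPI applied for 3 min under a coverslip. Nuclei inspected by fluorescence microscopy for condensed chromatin and fragmentation, against untreated cells.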

Assay [8] deals with MCF7. Put plainly: Induction of apoptosis in human MCF7 cells assessed as damaged cell membranes by acridine orange/ethidium bromide staining-based fluorescence microscopic analysis. It counts as functional. A digest of the protocol:
as §1

The test system of assay [9] is MCF7. Put plainly: Induction of apoptosis in human MCF7 cells assessed as cell shrinkage after 24 hrs by brightfield inverted light microscopic analysis. It counts as functional, cell-based.
In assay [10] the test system is MCF7. In words: Induction of apoptosis in human MCF7 cells assessed as nuclear condensation by acridine orange/ethidium bromide staining-based fluorescence microscopic analysis. It counts as functional, cell-based. In a few lines:
as §1

The test system of assay [11] is A549. In words: Induction of apoptosis in human A549 cells assessed as cell shrinkage after 24 hrs by brightfield inverted light microscopic analysis. It counts as functional, cell-based.
For assay [12], the system named is A549. Put plainly: Antiproliferative activity against human A549 cells after 48 hrs by MTT assay. The conditions noted are these: for IC50: A549, 48 h. It counts as functional, cell-based. In a few lines: as §2
Assay [13] deals with A549. Put plainly: Induction of apoptosis in human A549 cells assessed as formation of floating cells after 24 hrs by brightfield inverted light microscopic analysis. It counts as functional, cell-based.
The subject of assay [14] is MCF7. In words: Induction of apoptosis in human MCF7 cells assessed as chromatin condensation after 24 hrs by DAPI staining-based fluorescence microscopic analysis. It counts as functional, cell-based. In a few lines: as §3
In assay [15] the test system is MCF7. In words: Induction of apoptosis in human MCF7 cells assessed as nuclear fragmentation after 24 hrs by DAPI staining-based fluorescence microscopic analysis. It counts as functional, cell-based. In a few lines: as §3

Each structure is given as a SMILES string. Activity calls are given as the source filed them. The calls are words filed in the database; no cut-off is given here.

Take `Cc1ccc2[nH]c3c(c2c1)CC[C@]1(C3=O)[C@@H](c2ccccc2)[C@@H](c2ccccc2)N[C@@]12C(=O)Nc1ccccc12`: the outcome with MCF7 [1], in the assay with A549 [3], in the assay with A549 [4], with MCF7 [5], in the assay with MCF7 [6] and with A549 [7] was inactive. In addition, the result with MCF7 [8], with MCF7 [9], with MCF7 [10], with A549 [11] and with A549 [13] was inactive. Moreover, the Activity result in the assay with MCF7 [2] and in the assay with A549 [12] was “Dose-dependent effect” each time. The IC50 in the assay on MCF7 [2] amounted to 19 µM; in the assay on A549 [12] it was 18 µM. Further, the outcome in the assay with MCF7 [14] and in the assay with MCF7 [15] was Active.

`COc1ccc([C@H]2[C@@H](c3ccccc3)N[C@@]3(C(=O)Nc4ccccc43)[C@]23CCc2c([nH]c4ccc(Cl)cc24)C3=O)cc1`: the outcome in the assay with MCF7 [1], in the assay on A549 [3], in the assay with A549 [4], in the assay with MCF7 [5], in the assay on MCF7 [6] and with A549 [7] was inactive. The result in the assay with MCF7 [8], in the assay on MCF7 [9], in the assay with MCF7 [10], in the assay on A549 [11] and with A549 [13] was inactive. Besides, the Activity result in the assay on MCF7 [2] and with A549 [12] was “Dose-dependent effect” throughout. Also, the IC50 in the assay on MCF7 [2] was 19 µM; in the assay on A549 [12], 18 µM. The result in the assay on MCF7 [14] and in the assay on MCF7 [15] was Active.

Turning to `O=C1Nc2ccccc2[C@]12N[C@H](c1ccccc1)[C@H](c1ccccc1)[C@@]21CCc2c([nH]c3ccc(Cl)cc23)C1=O`, the result in the assay with MCF7 [1], in the assay on A549 [3], in the assay on A549 [4], in the assay on MCF7 [5], in the assay on MCF7 [6] and in the assay with A549 [7] was inactive. Also, the result in the assay with MCF7 [8], with MCF7 [9], in the assay on MCF7 [10], in the assay with A549 [11] and in the assay with A549 [13] was inactive. Moreover, the Activity result with MCF7 [2] and with A549 [12] was “Dose-dependent effect” in each case. The figures for the IC50 in the assay with MCF7 [2] and in the assay on A549 [12] were 18 µM and 15 µM, respectively. Moreover, the result in the assay on MCF7 [14] and in the assay on MCF7 [15] was Active.

For the compound `O=C1Nc2ccccc2[C@]12N[C@H](c1ccccc1)[C@H](c1cccs1)[C@@]21CCc2c([nH]c3ccccc23)C1=O`, the result in the assay on MCF7 [1], in the assay with A549 [4], in the assay with MCF7 [5], in the assay on MCF7 [6], with A549 [7] and in the assay with MCF7 [8] was inactive. The result in the assay on MCF7 [9], in the assay on MCF7 [10], in the assay on A549 [11] and with A549 [13] was inactive. For the same compound, the Activity entry in the assay on MCF7 [2] and in the assay with A549 [12] was “Dose-dependent effect” throughout. For the same compound, the IC50 in the assay on MCF7 [2] was determined as 15 µM; with A549 [12], 16 µM. The outcome with A549 [3] and in the assay on MCF7 [15] was Active.

As to `Cc1ccc2[nH]c3c(c2c1)CC[C@]1(C3=O)[C@@H](c2cccs2)[C@@H](c2ccccc2)N[C@@]12C(=O)Nc1ccccc12`, the outcome in the assay on MCF7 [1], in the assay with A549 [3], with A549 [7], in the assay with MCF7 [8], in the assay with MCF7 [10] and in the assay on MCF7 [15] was Active. The Activity result with MCF7 [2], with A549 [4], with MCF7 [5], in the assay on MCF7 [6], in the assay with MCF7 [9] and with A549 [11] was “Dose-dependent effect” in each case. Besides, the Activity result with A549 [12] and with A549 [13] was “Dose-dependent effect” each time. Besides, the IC50 came out at 14 µM in the assay with MCF7 [2] and 15 µM with A549 [12].

For `COc1ccc([C@H]2[C@@H](c3ccccc3)N[C@@]3(C(=O)Nc4ccccc43)[C@]23CCc2c([nH]c4ccccc24)C3=O)cc1`, in the assay on MCF7 [2], the Activity entry is “Dose-dependent effect” and the IC50 worked out at 17 µM. For the same compound, in the assay on A549 [12], the Activity entry is “Dose-dependent effect” and it took 21 µM to reach half-maximal inhibition (IC50).

`O=C1Nc2ccccc2[C@]12N[C@H](c1ccccc1)[C@H](c1ccccc1)[C@@]21CCc2c([nH]c3ccccc23)C1=O`: the result with MCF7 [1], in the assay on A549 [3], with A549 [4], in the assay with MCF7 [5], with MCF7 [6] and in the assay with A549 [7] was inactive. Besides, the result with MCF7 [8], in the assay with MCF7 [9], in the assay on MCF7 [10], in the assay on A549 [11] and in the assay on A549 [13] was inactive. In addition, the Activity entry in the assay on MCF7 [2] and in the assay on A549 [12] was “Dose-dependent effect” throughout. Besides, the IC50 is 15 µM in the assay on MCF7 [2] and 17 µM with A549 [12]. Moreover, in the assay on MCF7 [15], the result was Active.

For the compound `COc1ccc([C@H]2[C@@H](c3ccccc3)N[C@@]3(C(=O)Nc4ccccc43)[C@]23CCc2c([nH]c4ccc(C)cc24)C3=O)cc1`, the outcome with MCF7 [1], with A549 [3], in the assay on A549 [4], in the assay on MCF7 [5], in the assay on MCF7 [6] and in the assay on A549 [7] was inactive. The outcome with MCF7 [8], with MCF7 [9], in the assay with MCF7 [10], with A549 [11] and with A549 [13] was inactive. The Activity result in the assay on MCF7 [2] and in the assay on A549 [12] was “Dose-dependent effect” throughout. For the same compound, the IC50 in the assay on MCF7 [2] came to 18 µM; in the assay with A549 [12] it was 20 µM. Besides, the result with MCF7 [14] and with MCF7 [15] was Active.

(Values after ChEMBL document CHEMBL4138211, “Regio- and stereoselective synthesis of dispirooxindole-pyrrolocarbazole hybrids via 1,3-dipolar cycloaddition reactions: Cytotoxic activity and SAR studies” (Eur J Med Chem, 2018).)
